Laboratory results from ChEMBL document CHEMBL1139543, “Antineoplastic agents. 445. Synthesis and evaluation of structural modifications of (Z)- and (E)-combretastatin A-41” (J Med Chem, 2005).
In brackets after ≈: the same amount, converted by molar mass.

Experiments:
SW-1736 = assay: Growth inhibition against human thyroid cell line( SW 1736); format: functional
NCI-H460 = assay: Growth inhibition against human lung-NSC NCI-H460 cell line; format: functional
DU-145 = assay: Growth inhibition against human prostate cell line (DU-145); format: functional
P388 = assay: Effective dose against murine P388 leukemia cell line; format: functional; conditions: Mus musculus, read-out: ED50 (the source's name)
BXPC-3 = assay: Growth inhibition against human pancreas carcinoma cell line (BxPC-3); format: functional
Tubulin beta-1 chain = Tubulin beta-1 chain (Homo sapiens, UniProt Q9H4B7); assay: Inhibition of tubulin polymerization upon incubation for 20 min at 30 degree C
Procedure, shortened: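 Purified tubulin at 10 µM (1.0 mg/mL) in 0.8 M monosodium glutamate, pH 6.6, with 4% (v/v) DMSO and varying compound concentrations. Preincubated 15 min at 37 °C, chilled on ice, then GTP (0.4 mM) added. Warmed from 0 °C to 30 °C, and assembly followed 20 min by turbidity at 350 nm. IC50 interpolated; at least two determinations; SD reported.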

SK-N-SH = assay: Growth inhibition against human neuroblastoma cell line (SK-N-SH); format: functional
FaDu = assay: Growth inhibition against human pharynx FADU cell line; format: functional
Neisseria gonorrhoeae [1] = assay: Minimum inhibitory concentration against Neisseria gonorrhoeae was determined in the disk diffusion assay; value ranges from 12.5-25 ug/disk; format: functional
Cryptococcus neoformans = assay: Minimum inhibitory concentration against Cryptococcus neoformans was determined in the disk diffusion assay; value ranges from 6.25-12.5 ug/disk; format: functional
Candida albicans [2] = assay: Minimum inhibitory concentration against Candida albicans was determined in the disk diffusion assay; value ranges from 50-100 ug/disk; format: functional
Procedure, shortened: (§1)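 Disk diffusion on Sabouraud Dextrose Agar. MIC taken as the lowest drug amount giving a clear zone of growth inhibition.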

Neisseria gonorrhoeae [3] = assay: Minimum inhibitory concentration against Neisseria gonorrhoeae was determined in the disk diffusion assay; value ranges from 50-100 ug/disk; format: functional
Micrococcus luteus = assay: Minimum inhibitory concentration against Micrococcus luteus was determined in the disk diffusion assay; value ranges from 12.5-25 ug/disk
Staphylococcus aureus = assay: Minimum inhibitory concentration against Staphylococcus aureus was determined in the disk diffusion assay; value ranges from 25-50 ug/disk; format: functional
Candida albicans [4] = assay: Minimum inhibitory concentration against Candida albicans was determined in the disk diffusion assay; value ranges from 25-50 ug/disk; format: functional; procedure, shortened: as §1
Streptococcus pneumoniae = assay: Minimum inhibitory concentration against Streptococcus pneumoniae was determined in the disk diffusion assay; value ranges from 50-100 ug/disk; format: functional

Sequence of Tubulin beta-1 chain (Q9H4B7 whole entry): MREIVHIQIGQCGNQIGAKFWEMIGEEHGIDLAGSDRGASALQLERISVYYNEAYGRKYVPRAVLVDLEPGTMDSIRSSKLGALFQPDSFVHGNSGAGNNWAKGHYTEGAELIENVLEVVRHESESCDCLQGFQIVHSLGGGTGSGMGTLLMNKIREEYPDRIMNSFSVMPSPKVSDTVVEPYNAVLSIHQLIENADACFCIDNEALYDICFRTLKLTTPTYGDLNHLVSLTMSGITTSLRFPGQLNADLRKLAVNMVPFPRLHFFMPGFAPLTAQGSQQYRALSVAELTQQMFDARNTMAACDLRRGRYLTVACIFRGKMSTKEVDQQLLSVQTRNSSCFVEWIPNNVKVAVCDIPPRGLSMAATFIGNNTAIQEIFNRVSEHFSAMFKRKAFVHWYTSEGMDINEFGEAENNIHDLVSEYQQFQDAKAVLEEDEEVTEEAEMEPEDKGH

SMILES | GI50 (SW-1736) [µg/mL] | GI50 (NCI-H460) [µg/mL] | GI50 (DU-145) [µg/mL] | EC50 (P388) [µg/mL] | GI50 (BXPC-3) [µg/mL] | IC50 (Tubulin beta-1 chain) [µM] | GI50 (SK-N-SH) [µg/mL] | GI50 (FaDu) [µg/mL] | MIC (Neisseria gonorrhoeae [1]) [ug/disk] | MIC (Cryptococcus neoformans) [ug/disk] | MIC (Candida albicans [2]) [ug/disk] | MIC (Neisseria gonorrhoeae [3]) [ug/disk] | MIC (Micrococcus luteus) [ug/disk] | MIC (Staphylococcus aureus) [ug/disk] | MIC (Candida albicans [4]) [ug/disk] | MIC (Streptococcus pneumoniae) [ug/disk]
COc1ccc(/C=C\c2cc(OC)c(OC)c(OC)c2)cc1[N+](=O)[O-] | 0.0067 (≈ 0.0194 µM) | 0.0038 (≈ 0.011 µM) | 0.047 (≈ 0.136 µM) | 2.4 (≈ 6.95 µM) | 0.029 (≈ 0.084 µM) | 2.6 | 0.014 (≈ 0.0405 µM) | 0.047 (≈ 0.136 µM) | – | – | – | – | – | – | – | –
COc1ccc(/C=C/c2cc(OC)c(O)c(OC)c2)cc1O | > 10 | 4.9 (≈ 16.2 µM) | 6.3 (≈ 20.8 µM) | 4.49 (≈ 14.9 µM) | 5 (≈ 16.5 µM) | 14 | 5.5 (≈ 18.2 µM) | 3.2 (≈ 10.6 µM) | 25 | 12.5 | 100 | – | – | – | – | –
COc1ccc(/C=C\c2cc(OC)c(OC)c(OC)c2)cc1O [COMBRETASTATIN A4] | 0.00026 (≈ 0.000822 µM) | 0.00056 (≈ 0.00177 µM) | 0.00076 (≈ 0.0024 µM) | 0.0026 (≈ 0.00822 µM) | > 0.1 | – | 0.00026 (≈ 0.000822 µM) | 0.00065 (≈ 0.00205 µM) | – | – | – | – | – | – | – | –
COc1ccc(/C=C\c2cc(OC)c(OC)c(OC)c2)cc1OCCCO | 0.38 (≈ 1.01 µM) | 0.37 (≈ 0.988 µM) | 0.43 (≈ 1.15 µM) | 0.63 (≈ 1.68 µM) | 0.26 (≈ 0.694 µM) | 6.5 | 0.18 (≈ 0.481 µM) | 0.63 (≈ 1.68 µM) | – | – | – | 100 | – | – | – | –
COc1ccc(/C=C\c2cc(OC)c(OC)c(OC)c2)cc1OCCCl | 4.7 (≈ 12.4 µM) | 3.7 (≈ 9.77 µM) | 3.4 (≈ 8.97 µM) | 2.9 (≈ 7.65 µM) | 2.7 (≈ 7.13 µM) | > 40 | 2 (≈ 5.28 µM) | 4.6 (≈ 12.1 µM) | – | – | – | – | – | – | – | –
COc1ccc(/C=C\c2cc(OC)c(OC)c(OC)c2)cc1OCCN(C)C.Cl | 0.64 | 0.34 | 0.38 | 0.523 | > 10 | > 40 | 0.21 | 0.47 | – | – | – | – | – | – | – | –
COc1ccc(/C=C\c2cc(OC)c(OC)c(OC)c2)cc1OCC[N+](C)(C)C.[I-] | 0.1 | 0.36 | 0.33 | 1.94 | 37.2 | – | 0.28 | 0.24 | – | – | – | – | 25 | 50 | 50 | 100
COc1ccc(/C=C\c2cc(OC)c(OC)c(OC)c2)cc1OCCn1cccc1.Cl | 4.9 | 0.0033 | 0.56 | 0.0232 | 2.3 | 20 | 0.0064 | 0.003 | – | – | – | – | – | – | – | –
COc1ccc(/C=C\c2cc(OC)c(OC)c(OC)c2)cc1OP(=O)([O-])[O-].[Na+].[Na+] [FOSBRETABULIN DISODIUM] | 0.00061 | 0.00035 | 0.00072 | 0.0029 | 0.23 | – | 0.00025 | 0.00045 | – | – | – | – | – | – | – | –
COc1ccc(/C=C\c2cc(OC)c(OC)c(OC)c2)cc1OCCOS(C)(=O)=O | 1 (≈ 2.28 µM) | 0.42 (≈ 0.958 µM) | 0.59 (≈ 1.35 µM) | 2.87 (≈ 6.55 µM) | 2.7 (≈ 6.16 µM) | > 40 | 3 (≈ 6.84 µM) | 0.41 (≈ 0.935 µM) | – | – | – | – | – | – | – | –
COc1ccc(/C=C\c2cc(OC)c(OC)c(OC)c2)cc1OCCN1CCOCC1.Cl | 0.97 | 0.41 | 0.4 | 0.634 | 2.9 | > 40 | 0.22 | 0.53 | – | – | – | 100 | – | – | – | –
COc1ccc(/C=C\c2cc(OC)c(OC)c(OC)c2)cc1N(C)C | 0.8 (≈ 2.33 µM) | 0.4 (≈ 1.16 µM) | 0.11 (≈ 0.32 µM) | 0.9 (≈ 2.62 µM) | 0.015 (≈ 0.0437 µM) | – | 0.01 (≈ 0.0291 µM) | 0.09 (≈ 0.262 µM) | – | – | – | – | – | – | – | –
